Calls of active or inactive are those of the source.
Assays:
[1] = molecular target: T1, Lysophosphatidylserine lipase ABHD12 (Homo sapiens, UniProt Q8N2K0); experiment: Inhibition of human ABHD12 expressed in HEK293 cells using 2-OG as substrate preincubated for 30 mins followed by substrate addition and measured after 5 mins by liquid scintillation spectroscopy; assay type: cell-based
T1 sequence (Q8N2K0 whole entry): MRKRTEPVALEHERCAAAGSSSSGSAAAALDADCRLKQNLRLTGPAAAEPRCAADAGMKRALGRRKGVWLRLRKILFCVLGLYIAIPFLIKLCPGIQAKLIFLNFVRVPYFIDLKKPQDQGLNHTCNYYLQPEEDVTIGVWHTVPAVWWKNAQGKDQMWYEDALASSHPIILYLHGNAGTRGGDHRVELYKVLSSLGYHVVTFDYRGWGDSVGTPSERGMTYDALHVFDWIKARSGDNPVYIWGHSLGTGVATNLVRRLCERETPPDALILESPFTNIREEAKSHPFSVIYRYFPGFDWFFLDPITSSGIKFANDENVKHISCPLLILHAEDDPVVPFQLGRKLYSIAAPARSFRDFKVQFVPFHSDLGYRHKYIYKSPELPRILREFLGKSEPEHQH
Outline: (§1)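 Homogenates (40 µg) from HEK293 stably expressing hABHD6 or hABHD12 pre-incubated with compound 30 min at 37 °C in […], 0.1% BSA, pH 7.6; then 10 μM 2-OG for 5 min at 37 °C. Aqueous phase tritium counted after CHCl3:MeOH stop; no-enzyme blanks and non-transfected HEK293 hydrolysis subtracted. Controls WWL70 10 μM, THL 20 μM.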

Cannabinoid receptor 1 [2] = molecular target: T2, Cannabinoid receptor 1 (Homo sapiens, UniProt P21554); experiment: Displacement of [3H]CP55940 from recombinant human CB1R expressed in CHO cell membranes incubated for 90 mins; parameters: species or system Membrane
[3] = molecular target: T3, Fatty-acid amide hydrolase 1 (Homo sapiens, UniProt O00519); experiment: Inhibition of FAAH in human U937 cells using [ethanolamine-1-3H]AEA as substrate preincubated for 15 mins followed by substrate addition and measured after 15 mins by liquid scintillation spectroscopy; assay type: cell-based, U-937
T3 sequence (O00519 whole entry): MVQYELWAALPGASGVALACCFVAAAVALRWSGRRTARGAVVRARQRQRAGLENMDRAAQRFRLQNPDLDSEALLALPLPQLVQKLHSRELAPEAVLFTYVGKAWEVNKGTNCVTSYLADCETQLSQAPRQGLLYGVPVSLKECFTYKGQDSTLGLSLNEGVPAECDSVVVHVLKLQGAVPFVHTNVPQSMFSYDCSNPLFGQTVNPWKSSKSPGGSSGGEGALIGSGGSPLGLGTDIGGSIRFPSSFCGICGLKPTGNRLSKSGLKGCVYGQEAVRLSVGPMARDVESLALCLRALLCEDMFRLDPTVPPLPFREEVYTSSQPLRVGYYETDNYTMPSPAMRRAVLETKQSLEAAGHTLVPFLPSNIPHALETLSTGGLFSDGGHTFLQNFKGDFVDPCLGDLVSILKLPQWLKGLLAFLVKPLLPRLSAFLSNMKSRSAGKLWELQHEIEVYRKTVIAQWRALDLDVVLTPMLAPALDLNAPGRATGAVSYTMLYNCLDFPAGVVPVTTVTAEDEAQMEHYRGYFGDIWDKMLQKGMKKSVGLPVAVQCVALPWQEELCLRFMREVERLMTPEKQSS
Outline: (§2)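 Intact U937 cells, 10^6 per condition, pre-incubated with compound 15 min at 37 °C with shaking (screen at 10 μM; full curves for hits). Substrate: 1 μM AEA with 1 nM [3H]AEA (FAAH) or 10 μM 2-OG with 5 nM [3H]2-OG (MAGL), 15 min at 37 °C. Stopped with CHCl3:MeOH 1:1, aqueous tritium counted; mean ± SD, ≥3 experiments in triplicate.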

Monoglyceride lipase = molecular target: T4, Monoglyceride lipase (Homo sapiens, UniProt Q99685); experiment: Inhibition of MAGL in human U937 cells using [glycerol-1,2,3-3H]2-OG as substrate preincubated for 15 mins followed by substrate addition and measured after 15 mins by liquid scintillation spectroscopy; assay type: cell-based, U-937; outline: as §2
T4 sequence (Q99685 whole entry): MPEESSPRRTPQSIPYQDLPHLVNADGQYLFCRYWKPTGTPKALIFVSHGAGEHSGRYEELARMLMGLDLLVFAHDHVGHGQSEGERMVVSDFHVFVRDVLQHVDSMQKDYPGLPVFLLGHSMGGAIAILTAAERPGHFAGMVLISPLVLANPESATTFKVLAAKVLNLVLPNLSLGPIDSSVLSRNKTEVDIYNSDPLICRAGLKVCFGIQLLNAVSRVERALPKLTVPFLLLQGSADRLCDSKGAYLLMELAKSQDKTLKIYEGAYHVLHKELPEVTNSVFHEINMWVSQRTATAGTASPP

Cannabinoid receptor 2 [4] = molecular target: T5, Cannabinoid receptor 2 (Homo sapiens, UniProt P34972); experiment: Displacement of [3H]CP55940 from recombinant human CB2R expressed in CHO cell membranes incubated for 90 mins; parameters: species or system Membrane
[5] = molecular target: T6, Monoacylglycerol lipase ABHD6 (Homo sapiens, UniProt Q9BV23); experiment: Inhibition of human ABHD6 expressed in HEK293 cells using 2-OG as substrate preincubated for 30 mins followed by substrate addition and measured after 5 mins by liquid scintillation spectroscopy; assay type: cell-based; outline: as §1
T6 sequence (Q9BV23 whole entry): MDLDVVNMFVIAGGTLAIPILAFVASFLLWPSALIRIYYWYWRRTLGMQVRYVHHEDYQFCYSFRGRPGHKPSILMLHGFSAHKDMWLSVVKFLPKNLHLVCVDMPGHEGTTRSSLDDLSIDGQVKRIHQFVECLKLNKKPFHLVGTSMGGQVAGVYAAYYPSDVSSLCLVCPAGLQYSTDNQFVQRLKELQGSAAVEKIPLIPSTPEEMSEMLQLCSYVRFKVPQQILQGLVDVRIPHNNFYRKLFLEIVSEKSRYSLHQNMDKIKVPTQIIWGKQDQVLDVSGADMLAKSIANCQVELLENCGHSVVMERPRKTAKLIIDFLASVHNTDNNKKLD

Homo sapiens = organism: Homo sapiens; experiment: Selectivity index, ratio of Ki for human CB1R expressed in CHO cell membranes to Ki for human CB2R expressed in CHO cell membranes; assay type: cell-based
Cannabinoid receptor 2 [6] = molecular target: T5, Cannabinoid receptor 2; experiment: Agonist activity at human CB2R expressed in CHO cell membranes after 90 mins by [35S]GTPgammaS assay; assay type: functional, Membrane
Outline: (§3)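 In-house CHO membranes expressing hCB1 or hCB2 (10 µg) in 50 mM Tris-HCl, 3 mM MgCl2, 0.2 mM EDTA, 100 mM NaCl, 0.5% fatty-acid-free BSA, pH 7.4, with 10 μM GDP and 0.1 nM [35S]GTPγS. Incubated 90 min at 30 °C; antagonist pre-incubated 30 min. Nonspecific binding with 10 μM GTPγS; bound label by filtration and counting; ≥3 experiments in triplicate.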

Cannabinoid receptor 1 [7] = molecular target: T2, Cannabinoid receptor 1; experiment: Agonist activity at human CB1R expressed in CHO cell membranes after 90 mins by [35S]GTPgammaS assay; assay type: functional, Membrane; outline: as §3
Cannabinoid receptor 2 [8] = molecular target: T5, Cannabinoid receptor 2; experiment: Inverse agonist activity at human CB2R expressed in CHO cell membranes after 90 mins by [35S]GTPgammaS assay; assay type: functional, Membrane; outline: as §3
Mus musculus [9] = experiment: In vivo agonist activity at CB1R in BALB/c mouse assessed as induction of analgesia at 5 mg/kg, ip measured after 1 hr by hotplate test; assay type: functional, organism-based
Outline: (§4)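 BALB/c mice given 5 mg/kg i.p. in DMSO (20 µL), tested 1 h later. Rectal temperature change from basal; catalepsy by bar test (4 cm bar, 120 s cut-off); locomotion by rotarod latency to fall at 4 rpm (120 s cut-off, 3 trials); analgesia by hot plate at 54-56 °C, first paw lick or shake. n = 5-20 per group.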

Cannabinoid receptor 1 [10] = molecular target: T2, Cannabinoid receptor 1; experiment: Antagonist activity at human CB1R expressed in CHO cell membranes preincubated for 30 mins followed by GTPgammaS addition and measured after 90 mins by [35S]GTPgammaS assay; assay type: functional, Membrane; outline: as §3
Mus musculus [11] = experiment: In vivo agonist activity at CB1R in BALB/c mouse assessed as reduction in body temperature at 5 mg/kg, ip measured after 1 hr by tetrad test; assay type: functional, organism-based; outline: as §4
Mus musculus [12] = experiment: In vivo agonist activity at CB1R in BALB/c mouse assessed as catalpesy-like behaviour by measuring increase in immobility time at 5 mg/kg, ip measured after 1 hr by bar test; assay type: functional, organism-based; outline: as §4
Mus musculus [13] = experiment: In vivo agonist activity at CB1R in BALB/c mouse assessed as reduction in spontaneous locomotion at 5 mg/kg, ip measured after 1 hr by rotarod test; assay type: functional, organism-based; outline: as §4

T2 sequence (P21554 whole entry): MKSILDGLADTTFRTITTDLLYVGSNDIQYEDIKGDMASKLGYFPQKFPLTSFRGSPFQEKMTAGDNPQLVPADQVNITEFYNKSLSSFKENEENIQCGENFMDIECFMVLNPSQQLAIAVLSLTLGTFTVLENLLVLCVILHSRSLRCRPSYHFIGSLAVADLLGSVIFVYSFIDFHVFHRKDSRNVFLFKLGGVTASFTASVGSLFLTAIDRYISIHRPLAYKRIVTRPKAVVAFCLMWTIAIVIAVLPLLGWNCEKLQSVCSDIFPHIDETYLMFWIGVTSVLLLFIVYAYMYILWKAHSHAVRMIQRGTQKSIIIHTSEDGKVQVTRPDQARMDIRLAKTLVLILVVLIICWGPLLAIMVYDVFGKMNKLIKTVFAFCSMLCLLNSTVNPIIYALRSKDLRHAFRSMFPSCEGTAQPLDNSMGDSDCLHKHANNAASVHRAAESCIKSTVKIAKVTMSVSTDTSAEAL
T5 sequence (P34972 whole entry): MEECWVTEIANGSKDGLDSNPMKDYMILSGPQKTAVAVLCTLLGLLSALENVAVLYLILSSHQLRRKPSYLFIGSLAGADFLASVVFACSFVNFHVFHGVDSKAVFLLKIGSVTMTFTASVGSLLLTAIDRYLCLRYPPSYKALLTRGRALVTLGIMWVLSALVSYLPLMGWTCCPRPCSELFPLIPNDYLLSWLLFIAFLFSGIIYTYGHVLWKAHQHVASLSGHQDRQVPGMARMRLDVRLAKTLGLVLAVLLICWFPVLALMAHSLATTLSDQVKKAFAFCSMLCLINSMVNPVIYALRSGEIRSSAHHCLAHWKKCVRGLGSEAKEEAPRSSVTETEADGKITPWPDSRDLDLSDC

SMILES | IC50 [1] | Ki (Cannabinoid receptor 1 [2]) | IC50 [3] | IC50 (Monoglyceride lipase) | Ki (Cannabinoid receptor 2 [4]) | IC50 [5] | Ratio Ki (Homo sapiens) | EC50 (Cannabinoid receptor 2 [6]) | EC50 (Cannabinoid receptor 1 [7]) | EC50 (Cannabinoid receptor 2 [8]) | Activity (Mus musculus [9]) | EC50 (Cannabinoid receptor 1 [10]) | Activity (Mus musculus [11]) | Activity (Mus musculus [12]) | Activity (Mus musculus [13])
CC(=O)N[C@@H]1[C@@H](O)[C@H](O)[C@@H](CO)O[C@H]1NC(=O)c1cc(Br)c(C)n(Cc2ccc(F)cc2)c1=O | > 10000 nM | > 10000 nM | > 10000 nM | > 10000 nM | > 10000 nM | > 10000 nM | – | – | – | – | – | – | – | – | –
CO[C@@H]1O[C@H](CNC(=O)c2cc(Br)c(C)n(Cc3ccc(F)cc3)c2=O)[C@H](O)[C@H](O)[C@H]1O | > 10000 nM | > 10000 nM | > 10000 nM | > 10000 nM | > 10000 nM | > 10000 nM | – | – | – | – | – | – | – | – | –
Cc1c(Cl)cc(C(=O)NC2CCCCCC2)c(=O)n1Cc1ccc(F)cc1 | > 10000 nM | 3.7 nM | 5900 nM | > 10000 nM | 4.3 nM | > 10000 nM | 0.86 | 3.3 nM | 1.12 nM | – | – | – | – | – | –
Cc1c(F)cc(C(=O)NC2CCCCCC2)c(=O)n1Cc1ccc(F)cc1 | > 10000 nM | 4.9 nM | > 10000 nM | > 10000 nM | 5.7 nM | > 10000 nM | 0.86 | 24.4 nM | 43.2 nM | – | – | – | – | – | –
Cc1c(-c2ccccc2)cc(C(=O)NC2CCCCCC2)c(=O)n1Cc1ccc(F)cc1 | > 10000 nM | 176 nM | 560 nM | > 10000 nM | 5.7 nM | > 10000 nM | – | – | – | 17 nM | inactive | 0.36 nM | inactive | inactive | inactive
Cc1nc(OCc2ccc(F)cc2)c(C(=O)NC2CCCCCC2)cc1Br | 2100 nM | 76.1 nM | > 10000 nM | > 10000 nM | 1.5 nM | > 10000 nM | – | 31.6 nM | 586 nM | – | – | – | – | – | –
